Active and inactive are the calls of the source.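 How the source made its calls, unless noted: active means viability at or under a set limit in both replicates, limit being median viability minus 3 SD (cut at about 48% in these data, passing the limit was not always enough); inconclusive means at or under the limit in just one replicate; inactive means at or above the limit in both replicates.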
Tests used:
[1] = reducers of endogenous Her2 protein level, primary screen, SKBR3 breast tumor cells, AlphaScreen, ATP viability (AID 461;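 active means Her2 level under about 52% in both replicate screens, with viability over 70% of control, limit read from the data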;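 on Her2 level: lower value means less Her2 protein in the cells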;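 on viability: percent of carrier control wells set as 100% viability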); conditions: 18-24 h, measured here: SKBR3 viability, ATP luminescence, at 10 µM
[2] = biological target: Receptor tyrosine-protein kinase erbB-2 (Homo sapiens) (UniProt P04626); assay: as above; conditions: 18-24 h, at 10 µM, stronger effect = lower value
Chain of Receptor tyrosine-protein kinase erbB-2 (Homo sapiens) (P04626 whole entry, looked up): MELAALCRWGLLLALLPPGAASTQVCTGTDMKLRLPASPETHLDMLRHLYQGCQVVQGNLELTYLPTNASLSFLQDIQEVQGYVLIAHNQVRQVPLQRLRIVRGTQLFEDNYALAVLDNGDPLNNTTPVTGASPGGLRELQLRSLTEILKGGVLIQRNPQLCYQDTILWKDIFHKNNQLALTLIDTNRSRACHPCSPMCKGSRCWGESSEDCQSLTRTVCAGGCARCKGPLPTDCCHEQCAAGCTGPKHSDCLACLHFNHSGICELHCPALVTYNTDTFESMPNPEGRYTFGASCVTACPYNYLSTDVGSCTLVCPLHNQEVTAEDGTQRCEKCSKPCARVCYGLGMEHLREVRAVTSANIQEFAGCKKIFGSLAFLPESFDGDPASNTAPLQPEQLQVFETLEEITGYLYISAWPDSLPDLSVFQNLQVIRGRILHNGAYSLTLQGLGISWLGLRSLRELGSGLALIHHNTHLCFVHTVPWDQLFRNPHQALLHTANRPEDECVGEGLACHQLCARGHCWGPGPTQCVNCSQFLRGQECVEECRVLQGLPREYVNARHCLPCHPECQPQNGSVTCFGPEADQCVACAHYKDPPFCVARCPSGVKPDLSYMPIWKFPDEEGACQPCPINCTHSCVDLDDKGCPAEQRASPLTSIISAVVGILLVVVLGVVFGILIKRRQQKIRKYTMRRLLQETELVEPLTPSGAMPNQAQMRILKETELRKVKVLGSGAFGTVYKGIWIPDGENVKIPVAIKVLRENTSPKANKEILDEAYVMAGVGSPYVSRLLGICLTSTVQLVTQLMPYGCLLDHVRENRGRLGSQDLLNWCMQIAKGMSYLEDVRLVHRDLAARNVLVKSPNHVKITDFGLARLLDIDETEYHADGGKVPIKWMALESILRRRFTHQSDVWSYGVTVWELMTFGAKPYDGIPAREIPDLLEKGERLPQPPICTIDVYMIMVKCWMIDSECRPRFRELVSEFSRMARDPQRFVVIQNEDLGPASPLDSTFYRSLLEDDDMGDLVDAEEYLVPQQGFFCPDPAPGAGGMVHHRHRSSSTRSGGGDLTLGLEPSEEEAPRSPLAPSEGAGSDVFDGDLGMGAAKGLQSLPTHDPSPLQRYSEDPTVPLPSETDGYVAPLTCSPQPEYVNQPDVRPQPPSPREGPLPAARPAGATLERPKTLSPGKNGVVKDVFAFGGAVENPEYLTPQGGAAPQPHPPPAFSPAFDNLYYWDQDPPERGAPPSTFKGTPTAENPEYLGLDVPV

[3] = SK-BR-3 cell growth inhibitors, pilot screen, 24 h, human (AID 572;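 active means viability at or below 10% of carrier control in both of two separate runs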;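 further: compound exposure lasted between 18 and 24 h rather than exactly 24 h; 100% = carrier-treated control wells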); conditions: SK-BR-3 viability, CellTiter-Glo luminescence, at 10 µM, stronger effect = lower value
[4] = HUVEC growth inhibition – cell-based, human, primary screen (AID 575;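 active means viability at or below 30% in both replicate assays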;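 further: 100% = median of untreated cell wells with 0.1% DMSO on each plate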); conditions: HUVEC proliferation, CellTiter-Glo luminescence, 72 h; at 10 µM; stronger effect = lower value
Outline: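 Test system: HUVEC primary cells. Quantity: 1250 endothelial cells in each well. Dosing: single-point 10 µM, DMSO 0.1% final. Incubation: 72 h treatment at 37 °C. Measured by: CTG luminescence. Control set: DMSO cell controls and MePR drug controls. Plate: collagen-coated 384-well format.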

[5] = growth inhibitors of H69AR lung tumor, primary screen, human, duplicate replicates (AID 580); conditions: H69AR lung tumor cells viability, ATP luminescence, 72 h; at 10 µM; stronger effect = lower value;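 further: 100% = mean luminescence of untreated wells and 0% = no signal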
[6] = reversal of MRP1-mediated doxorubicin resistance, pilot screen, H69AR cells, doxorubicin co-treatment (AID 601;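 active means viability loss from added drug above about 55%, and viability with drug at most 40%, in both replicates, limit read from the data, passing the limit was not always enough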); conditions: CellTiter-Glo, 72 h, at 10 µM; for differential viability (reversal): stronger effect = higher value
[7] = H69AR cells + 2 uM doxorubicin, measured here: viability with 2 uM doxorubicin, stronger effect = lower value
[8] = H69AR cells, compound alone cytotoxicity

Structure (SMILES) | viability [1] | Her2 level [2] | viability [3] | viability [4] | viability [5] | differential viability (reversal) ([6]; H69AR cells + 2 uM doxorubicin) | viability [6, 7] | viability [6, 8]
CCCCOc1ccc(CC(=O)NO)cc1 | 122% | 98.5% (inactive) | 122% (inactive) | 97% (inactive) | 54.2% (inactive) | -0.05% (inactive) | 54.3% | 54.2%
Cc1nnc(NS(=O)(=O)c2ccc(N)cc2)s1 | 93.5% | 126% (inactive) | 93.5% (inactive) | 105% (inactive) | 96.2% (inactive) | -10.4% (inactive) | 107% | 96.2%
CC(C)[N+](C)(CCOC(=O)C1c2ccccc2Oc2ccccc21)C(C)C | 108% | 93% (inactive) | 108% (inactive) | 100% (inactive) | 88.1% (inactive) | 2.38% (inactive) | 85.7% | 88.1%
CCOC(=O)[C@H](CCc1ccccc1)N[C@@H](C)C(=O)N1CCC[C@H]1C(=O)O | 116% | 100% (inactive) | 116% (inactive) | 103% (inactive) | 88.6% (inactive) | -8.79% (inactive) | 97.4% | 88.6%
S=C(N=Nc1ccccc1)NNc1ccccc1 | 118% | 90% (inactive) | 118% (inactive) | 80% (inactive) | 81.4% (inactive) | -6.66% (inactive) | 88% | 81.4%
C[C@]12C=CC(=O)C=C1CC[C@H]1[C@@H]3C[C@@H](O)[C@](O)(C(=O)CO)[C@@]3(C)C[C@H](O)[C@@]12F | 94% | 110% (inactive) | 94% (inactive) | 101% (inactive) | 106% (inactive) | -2.81% (inactive) | 109% | 106%
Nc1nnc(-c2cccc(Cl)c2Cl)c(N)n1 | 109% | 124% (inactive) | 109% (inactive) | 103% (inactive) | 97.1% (inactive) | 3.66% (inactive) | 93.4% | 97.1%
COc1ccc2cc([C@H](C)C(=O)O)ccc2c1 | 93.5% | 107% (inactive) | 93.5% (inactive) | 111% (inactive) | 94.8% (inactive) | 11.8% (inactive) | 83% | 94.8%
COc1ccc(-c2coc3cc(O)cc(O)c3c2=O)cc1 | 118% | 99% (inactive) | 118% (inactive) | 84.2% (inactive) | 68.8% (inactive) | -27% (inactive) | 95.8% | 68.8%
CCS(=O)(=O)CCn1c([N+](=O)[O-])cnc1C | 89.5% | 122% (inactive) | 89.5% (inactive) | 105% (inactive) | 100% (inactive) | 9.26% (inactive) | 90.9% | 100%
CC(=O)[C@@]1(O)CC[C@H]2[C@@H]3CCC4=CC(=O)CC[C@]4(C)[C@H]3[C@@H](O)C[C@@]21C | 97% | 104% (inactive) | 97% (inactive) | 94.8% (inactive) | 99.5% (inactive) | 0.36% (inactive) | 99.2% | 99.5%
CCOC(=O)CCC(=O)O[C@H]1[C@H](O[C@@H]2[C@@H](C)[C@H](O[C@H]3C[C@@](C)(OC)[C@@H](O)[C@H](C)O3)[C@@H](C)C(=O)O[C@H](CC)[C@@](C)(O)[C@H](O)[C@@H](C)C(=O)[C@H](C)C[C@@]2(C)O)O[C@H](C)C[C@@H]1N(C)C | 97% | 98% (inactive) | 97% (inactive) | 79.6% (inactive) | 89.8% (inactive) | -0.63% (inactive) | 90.4% | 89.8%
CO[C@@]1(NC(=O)CSCC#N)C(=O)N2C(C(=O)O)=C(CSc3nnnn3C)CS[C@@H]21 | 110% | 136% (inactive) | 110% (inactive) | 97% (inactive) | 95% (inactive) | -5.77% (inactive) | 101% | 95%
CCCn1c(=O)[nH]c(=O)c2[nH]cnc21 | 104% | 92% (inactive) | 104% (inactive) | 98.1% (inactive) | 100% (inactive) | 3.64% (inactive) | 96.7% | 100%
C[C@]12CCC(=O)C=C1CC[C@@H]1[C@@H]2C(=O)C[C@@]2(C)[C@H]1CC[C@]2(O)C(=O)CO | 82.5% | 110% (inactive) | 82.5% (inactive) | 98% (inactive) | 101% (inactive) | 12.6% (inactive) | 88.8% | 101%
CCCC(=O)Nc1ccc(OCC(O)CNC(C)C)c(C(C)=O)c1 (stereo not drawn) | 100% | 121% (inactive) | 100% (inactive) | 115% (inactive) | 101% (inactive) | -0.95% (inactive) | 102% | 101%
CCOc1ccc2nc(S(N)(=O)=O)sc2c1 | 127% | 92% (inactive) | 127% (inactive) | 59% (inactive) | 67.6% (inactive) | 7.23% (inactive) | 60.4% | 67.6%
CN1Cc2c(N)cccc2C(c2ccccc2)C1 (stereo not drawn) | 81% | 102% (inactive) | 81% (inactive) | 106% (inactive) | 102% (inactive) | 5.5% (inactive) | 96.5% | 102%

Structure (SMILES) | viability [1] | Her2 level [2] | viability [3] | viability [4] | viability [5] | differential viability (reversal) ([6]; H69AR cells + 2 uM doxorubicin) | viability [6, 7] | viability [6, 8]
Cc1cc(NC(=O)C2=C(O)c3ccccc3S(=O)(=O)N2C)no1 | 96.5% | 113% (inactive) | 96.5% (inactive) | 109% (inactive) | 112% (inactive) | 16.9% (inactive) | 94.7% | 112%
Cc1ccccc1C(OCCN(C)C)c1ccccc1 (stereo not drawn) | 93% | 86% (inactive) | 93% (inactive) | 98.9% (inactive) | 91.3% (inactive) | 10.8% (inactive) | 80.5% | 91.3%
O=C(O)c1cccnc1Nc1cccc(C(F)(F)F)c1 | 100% | 98.5% (inactive) | 100% (inactive) | 86.4% (inactive) | 108% (inactive) | 13.5% (inactive) | 94.5% | 108%
CCN1CCN(c2cc3c(cc2F)c(=O)c(C(=O)O)cn3C2CC2)CC1 | 103% | 98.5% (inactive) | 103% (inactive) | 98.3% (inactive) | 92% (inactive) | 3.18% (inactive) | 88.8% | 92%
O=C1N[C@@H](Cc2cnc[nH]2)C(=O)N2CCC[C@@H]12 | 113% | 97% (inactive) | 113% (inactive) | 94.9% (inactive) | 87.1% (inactive) | -2.25% (inactive) | 89.3% | 87.1%
Cc1ncc([N+](=O)[O-])n1CC(O)CCl (stereo not drawn) | 99.5% | 106% (inactive) | 99.5% (inactive) | 108% (inactive) | 104% (inactive) | 0.25% (inactive) | 104% | 104%
C[C@]12C[C@H](O)[C@H]3[C@@H](CCC4=CC(=O)CC[C@@]43C)[C@@H]1CC[C@@H]2C(=O)CO | 106% | 104% (inactive) | 106% (inactive) | 105% (inactive) | 88.3% (inactive) | -5.99% (inactive) | 94.3% | 88.3%
CC1(C)O[C@@H]2C[C@H]3[C@@H]4C[C@H](F)C5=CC(=O)C=C[C@]5(C)[C@@]4(F)[C@@H](O)C[C@]3(C)[C@]2(C(=O)CO)O1 | 94% | 110% (inactive) | 94% (inactive) | 90.5% (inactive) | 94.1% (inactive) | 1.96% (inactive) | 92.2% | 94.1%
CCCCC1C(=O)N(c2ccccc2)N(c2ccccc2)C1=O | 99% | 90.5% (inactive) | 99% (inactive) | 99.1% (inactive) | 98.5% (inactive) | 7.41% (inactive) | 91.1% | 98.5%
CN(C)[C@@H]1C(=O)C(C(N)=O)=C(O)[C@@]2(O)C(=O)C3=C(O)c4c(O)ccc(Cl)c4[C@@H](O)[C@H]3C[C@@H]12 | 140% | 108% (inactive) | 140% (inactive) | 101% (inactive) | 84.2% (inactive) | 0.66% (inactive) | 83.6% | 84.2%
NS(=O)(=O)c1cc2c(cc1Cl)NC(C1C[C@H]3C=C[C@@H]1C3)NS2(=O)=O (stereo partly drawn) | 110% | 130% (inactive) | 110% (inactive) | 88.3% (inactive) | 92.7% (inactive) | -10.8% (inactive) | 104% | 92.7%
CC(COc1ccccc1)NC(C)C(O)c1ccc(O)cc1 (stereo not drawn) | 97% | 105% (inactive) | 97% (inactive) | 88.5% (inactive) | 88.6% (inactive) | -17.2% (inactive) | 106% | 88.6%
CC1(C)O[C@@H]2C[C@H]3[C@@H]4CCC5=CC(=O)C=C[C@]5(C)[C@@]4(F)[C@@H](O)C[C@]3(C)[C@]2(C(=O)CO)O1 | 90.5% | 128% (inactive) | 90.5% (inactive) | 103% (inactive) | 92.8% (inactive) | -10.5% (inactive) | 103% | 92.8%
CC(=O)NS(=O)(=O)c1ccc(N)cc1 | 118% | 124% (inactive) | 118% (inactive) | 90% (inactive) | 102% (inactive) | 6.32% (inactive) | 95.4% | 102%
CCCCN(CCCC)CCCOC(=O)c1ccc(N)cc1 | 92% | 106% (inactive) | 92% (inactive) | 111% (inactive) | 90.7% (inactive) | -8.53% (inactive) | 99.2% | 90.7%
O=C(O)Cc1cc(I)c(Oc2ccc(O)c(I)c2)c(I)c1 | 89% | 106% (inactive) | 89% (inactive) | 76% (inactive) | 96.3% (inactive) | -4.12% (inactive) | 100% | 96.3%
CN(C)CCOC(C)(c1ccccc1)c1ccccn1 (stereo not drawn) | 79.5% | 120% (inactive) | 79.5% (inactive) | 113% (inactive) | 93.5% (inactive) | -11.6% (inactive) | 105% | 93.5%
NC(N)=NS(=O)(=O)c1ccc(N)cc1 | 100% | 105% (inactive) | 100% (inactive) | 89.2% (inactive) | 98.8% (inactive) | -2.93% (inactive) | 102% | 98.8%
